Screens from PubChem BioAssay.
Sampled rows, rich in hits. Any-hit rate of the full collection: about 1.4%.
Rev-erbA mod: modulators of Rev-erb alpha DNA binding, primary screen, biochemical, FITC-DNA, fluorescence polarization, uHTS; Nuclear receptor subfamily 1 group D member 1 (Homo sapiens), P20393; Rev-erbα–FITC-DNA binding, 90 min; activity, % at 10 µM; 370,000 tested, 0.79% active; AID 1259318, 2017;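 active means activity above about 14%, limit read from the data; passing the limit was not always enough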
NR2E3 ag-1: NR2E3 agonists in two-hybrid cells, primary screen, cell-based, luminescence, CHO-S, Gal4-NCOR/VP16-NR2E3. Photoreceptor-specific nuclear receptor (Homo sapiens), Q9Y5X4. luciferase. inhibition of corepressor binding, % at 3.98 µM. 360,000 tested, 0.35% active. AID 602229, 2012;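 active means inhibition above the mean of all tested compounds plus 3 SD, cut at about 70% in these data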;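 further: higher means lower luciferase signal from less NR2E3 corepressor binding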
Target sequence (Q9Y5X4 whole entry, looked up, the tested form may be a part): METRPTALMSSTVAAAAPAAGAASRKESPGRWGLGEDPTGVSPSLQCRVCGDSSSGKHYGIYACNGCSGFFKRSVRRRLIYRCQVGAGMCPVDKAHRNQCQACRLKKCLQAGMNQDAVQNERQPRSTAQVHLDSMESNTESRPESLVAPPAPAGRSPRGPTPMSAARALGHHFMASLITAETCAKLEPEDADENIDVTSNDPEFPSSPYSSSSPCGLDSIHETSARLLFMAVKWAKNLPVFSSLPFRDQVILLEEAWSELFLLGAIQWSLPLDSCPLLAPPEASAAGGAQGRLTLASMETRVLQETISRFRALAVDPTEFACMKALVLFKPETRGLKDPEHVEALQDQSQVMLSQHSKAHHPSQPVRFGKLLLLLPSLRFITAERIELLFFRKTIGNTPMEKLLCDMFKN
PG9 Ab binder: binders of HIV-1 gp120 antibody PG9, primary screen, biochemical, TR-FRET | HIV-1 gp120 / PG9 antibody interaction | TR-FRET gp120-PG9 antibody binding | inhibition, % at 6.7 µM | 360,000 tested, 0.43% active | AID 624416, 2012; in the data active means inhibition above about 8.5%
NR2E3 ag-2: inhibitors of NR2E3-RetCOR corepressor binding, primary screen, NR2E3 agonist project, biochemical, TR-FRET, GST-NR2E3, biotin-RetCOR; inhibition of corepressor binding, % at 4.78 µM; AID 2300, 2010; 320,000 tested, 0.12% active; 1536-well;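 active means percent inhibition above the cutoff of mean plus 3 SD of all tested compounds, set per screening campaign, cut at about 20% in these data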
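Material: NR2E3–RetCOR corepressor complex / Amount: 1.35 nM GST-NR2E3 / Medium: Tris pH 7.5 / Compound: single nominal compound dose of 4.8 µM / Incubation: 5 h at 4 °C / Technique: TR-FRET, Eu(K)-anti-GST donor, streptavidin-D2 acceptor, ex 340, em 617/671 nm / Read-out basis: percent loss of FRET ratio relative to control wells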
NR2E3 ag confirm: NR2E3 agonist confirmation in cells, cell-based, luminescence, CHO-S two-hybrid; shares compounds with NR2E3 ag-1; CHO-S mammalian two-hybrid NR2E3-NCOR, luciferase luminescence; inhibition, % at 3.98 µM; 2,300 tested, 51% active; AID 624378, 2012;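 active means average inhibition above a cutoff equal to the mean inhibition of all tested compounds plus one SD, cut at about 70% in these data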
VP16 counter: GAL4-VP16 reporter modulators, confirmation, counter-screen for NR2E3 agonist project, cell-based, luminescence, CHO-S, high throughput; shares compounds with NR2E3 ag-1; CHO-S GAL4-VP16 luciferase reporter; inhibition, % at 3.98 µM; 2,300 tested, 29% active;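 active means mean inhibition above a cutoff equal to the average over all tested compounds plus one standard deviation, cut at about 70% in these data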;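 further: luciferase from a UAS reporter driven by GAL4-VP16 transactivation; higher means less reporter light so more repression of VP16 activity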
Each line names hits and unclear results; the compound was inactive in the other large screens (follow-up assays come after a bar, where shown).

Cc1ccc(NC(=S)N=Nc2c(O)[nH]c3ccccc23)cc1	none | NR2E3 ag confirm inactive | VP16 counter inactive
Cc1ccc(NC(=O)Cn2cnc3cc([N+](=O)[O-])ccc3c2=O)cc1	none
CCc1ccc(S(=O)(=O)/N=C2\C=C(Nc3ccc(O)cc3)C(=O)c3ccccc32)cc1	NR2E3 ag-1 113.0 (no result: Rev-erbA mod, PG9 Ab binder) | NR2E3 ag confirm 99.9 | VP16 counter 100.5
Cc1cc(NC(=O)c2ccc(Cl)cc2)c(C(C)C)cc1O	none
Clc1ccc2c(NCc3ccccc3)ccnc2c1	none | NR2E3 ag confirm inactive | VP16 counter inactive
CC/C(=C(/CC)c1ccc(OP(=O)(O)O)cc1)c1ccc(OP(=O)(O)O)cc1	none (no result: NR2E3 ag-1, PG9 Ab binder, NR2E3 ag-2)
Cc1cc(C)c(C#N)c(SCC(=O)c2cccs2)n1	none
CC(C)(C)c1ccc(-c2noc(CCC(=O)Nc3cccnc3)n2)cc1	NR2E3 ag-1 84 | NR2E3 ag confirm 75 | VP16 counter 79
O=C(Nc1ccc(Cl)cn1)c1ccc2c(Cl)c3c(nc2c1)CCC3	none
Nc1cc(S(=O)(=O)Nc2ccccc2Cl)ccc1N1CCCCC1	NR2E3 ag-1 70.1 (no result: NR2E3 ag-2) | NR2E3 ag confirm 83.5 | VP16 counter inactive
COc1cccc(CNc2ncnc3cc(Cl)ccc23)c1	none (no result: NR2E3 ag-2) | NR2E3 ag confirm 84 | VP16 counter inactive
O=C(NCCNc1ccnc2cc(Cl)ccc12)c1ccccc1F	none | NR2E3 ag confirm inactive | VP16 counter inactive
CCOC(=O)C(=O)NNc1ccc(Cl)cc1	none | NR2E3 ag confirm inactive | VP16 counter inactive
CC(C)(C)c1ccc(-c2noc(CCC(N)=O)n2)cc1	NR2E3 ag-1 80 | NR2E3 ag confirm 78 | VP16 counter 77
CC(=O)Nc1ccc(/C=C(\C#N)C(=O)NC2CCCCC2)cc1	none
CS(=O)(=O)N(CC(=O)N1CCCC1)c1ccc2c(c1)OCCO2	none
Cc1ccc(NS(=O)(=O)c2ccc(-n3cccn3)cc2)c(Br)c1	none (no result: NR2E3 ag-2) | NR2E3 ag confirm inactive | VP16 counter inactive
COC1=C(C)C(=O)C2=C(C1=O)C1C3CC4=C(C(=O)C(OC)=C(C)C4=O)C(CNC(=O)C(C)=O)N3C(C#N)C(C2)N1C (centres undefined)	NR2E3 ag-1 102 (no result: NR2E3 ag-2) | NR2E3 ag confirm 100 | VP16 counter 95
C=C(C)Cn1c(=O)c2c(nc3n2CC(C)CN3Cc2ccccc2)n(C)c1=O (centres undefined)	none | NR2E3 ag confirm inactive | VP16 counter inactive
Cc1cc(-n2c(C)cc(C(=O)CSc3[nH]c(=O)cc(C(F)(F)F)c3C#N)c2C)no1	NR2E3 ag-1 97.6 | NR2E3 ag confirm 98.8 | VP16 counter 89.2
CC1=C(C)C(=O)N(C(C)CCc2ccccc2)C1=O (centres undefined)	none
CCC(C)c1ccc(NC(=O)N2CCOCC2)cc1 (centres undefined)	none
CN(Cc1ccc(Cl)c(Cl)c1)C(=O)c1cccc(S(=O)(=O)N2CCN(Cc3ccccc3)CC2)c1	none | NR2E3 ag confirm inactive | VP16 counter inactive
COc1ccc(CNC(=S)N/N=C(\C)c2ccc(OC)cc2)cc1	none | NR2E3 ag confirm inactive | VP16 counter inactive
CNc1nc(Nc2ccc(C)cc2C)c2sccc2n1	none (no result: NR2E3 ag-2) | NR2E3 ag confirm inactive | VP16 counter inactive
CC(Sc1nnc(C(C)N(C)C)n1-c1ccc(Cl)cc1)C(=O)Nc1ccc2c(c1)OCO2 (centres undefined)	none
CC(=NNC(=S)SCc1ccccc1)c1ccccn1	none (no result: NR2E3 ag-2) | NR2E3 ag confirm inactive | VP16 counter inactive
Cn1c2ccccc2c(=O)c2cc(C#CC3(O)CCCCC3)ccc21	none
Clc1cccc(Cl)c1CON/C=N/c1ncnc2sccc12	none | NR2E3 ag confirm inactive | VP16 counter inactive
COc1ccccc1CNC(=O)/C=C/C(=O)O	none
Nc1nc2n[nH]nc2c(=O)[nH]1	NR2E3 ag-1 81 | NR2E3 ag confirm inactive | VP16 counter inactive
NC1=C(Br)C(=O)c2ncccc2C1=O	NR2E3 ag-1 99 (no result: NR2E3 ag-2) | NR2E3 ag confirm 92 | VP16 counter inactive
O=C1C=C(c2ccc(Oc3ccccc3)cc2)C[C@@H](c2ccc(Cl)cc2)C1	none
Cc1ccc(NC(=O)CSc2ncccn2)cc1F	none
COc1ccc(/C(C)=N/NC(=S)NCc2ccco2)cc1	none | NR2E3 ag confirm inactive | VP16 counter inactive
Cc1ccc2c(c1)N(S(=O)(=O)c1cc(-c3onc(C)c3C)ccc1C)CCO2	none
COc1ccc(C)cc1-n1c(SCC(=O)Nc2cc(C)on2)nc2sc(C)c(C)c2c1=O	none
Nc1nc2ccccc2cc1C(=O)NCc1ccc(Cl)cc1Cl	NR2E3 ag-1 91 (no result: Rev-erbA mod, PG9 Ab binder, NR2E3 ag-2) | NR2E3 ag confirm 97 | VP16 counter 79
CCN(C(=O)c1ccc(C(C)(C)C)cc1)c1nnc(Cn2nnc3ccccc32)s1	NR2E3 ag-1 89 | NR2E3 ag confirm 92 | VP16 counter 77
CCCCCn1c(SCC(=O)OC)nc2c1c(=O)[nH]c(=O)n2C	none
CC1CCCCC1Nc1ncnc2sccc12 (centres undefined)	none | NR2E3 ag confirm inactive | VP16 counter inactive
COc1ccc(CCNC(=O)/C=C/c2ccc3ccccc3n2)cc1OC	none | NR2E3 ag confirm inactive | VP16 counter inactive
Cc1ccc(S(=O)(=O)N2CCC(=O)N(CCOCc3ccc(C(F)(F)F)cc3)CC2)cc1	NR2E3 ag-1 81.3 | NR2E3 ag confirm 88.3 | VP16 counter 70.8
O=C1Nc2cc(C(=O)N3CCOCC3)ccc2S/C1=C/c1ccccc1F	none (no result: NR2E3 ag-2)
CCOC(=O)c1cnc(-n2nc(C)cc2C)nc1NCc1ccccc1	NR2E3 ag-1 94 | NR2E3 ag confirm inactive | VP16 counter inactive
Cc1ccc(/C=C2\SC(=S)N(CCCC(=O)Nc3ccccn3)C2=O)cc1	none | NR2E3 ag confirm inactive | VP16 counter 93
Cc1ccc(C)c(-n2sc3ccc(F)cc3c2=O)c1	none | NR2E3 ag confirm inactive | VP16 counter inactive
NS(=O)(=O)c1ccc(CNC(=O)COc2ccc3c4c(c(=O)oc3c2)CCCC4)cc1	none
O=C(CSc1nnnn1-c1ccc(O)cc1)Nc1ccc(N2CCOCC2)c(Cl)c1	NR2E3 ag-1 97.5 | NR2E3 ag confirm 98.0 | VP16 counter inactive
CC1CCN(c2ccc(S(=O)(=O)N3CCC(C)CC3)cc2N)CC1	NR2E3 ag-1 100.0 | NR2E3 ag confirm 87.4 | VP16 counter 72.1
CC1OC(CC(=O)O)CC2=C1C(=O)c1c(O)cccc1C2=O (centres undefined)	NR2E3 ag-1 101, PG9 Ab binder 13 (no result: NR2E3 ag-2) | NR2E3 ag confirm 101 | VP16 counter 99
O=C(O)c1ccc(NC2=C/C(=N/S(=O)(=O)c3cccs3)c3ccccc3C2=O)cc1	none (no result: NR2E3 ag-2)
Cc1cc(Nc2cccc(Cl)c2)nc(-c2ccccc2O)n1	none
CCc1ccc(OCC(=O)NNC(=O)Cc2cccs2)cc1	none
CCOC(=O)Cc1c(C)nc2c(-c3cccc(Br)c3)c[nH]n2c1=O	none | NR2E3 ag confirm inactive | VP16 counter inactive
COc1cc(C[C@@H]2C(=O)OC[C@H]2Cc2ccc(OC)c(OC)c2)ccc1O	NR2E3 ag-1 86.8 | NR2E3 ag confirm 95.2 | VP16 counter 80.5
CC(=O)NCC1CCCN(C(=O)c2ccc(OC3CCN(Cc4ccccn4)CC3)cc2)C1 (centres undefined)	none
